# Screening data from PubChem.
# The list is not random: actives were taken first. Their share in the collection is about 3.6%.
# Hsp70 act – Hsp70 transcriptional activators, primary screen, cell-based, HeLa, Hsp70 promoter luciferase, luminescence, 10 µM. HeLa Hsp70 promoter luciferase reporter; scaled: vehicle 0, proteasome-inhibitor control 100%. AID 1203, 2008. actives 0.04% (n = 200,000). activation, % at 10 µM;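 active = activation above the mean across all tested compounds plus 3 SD, cutoff set per campaign, cut at about 5.5% in these data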;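 note: 100% = MG132 at 30 µM as the positive control and 0% = DMSO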
# HSF1 inh – HSF1 inhibitors in luciferase reporter cells, primary screen, cell-based, NIH3T3, luminescence; activity change, negative = inhibition, % at 7.5 µM (by protocol); NIH3T3-HGL HSE-luciferase, MG132-induced, luminescence 8 h; active compounds read low; actives 0.77% (n = 300,000);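 active = more than half of replicate wells show activity change below -50%, luminescence cut by over half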;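 note: luciferase reports HSF-1 transcriptional activity via heat shock element; 0% = median of DMSO wells and -100% = zero luminescence signal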
# PERK inh – block of dimerizer-induced PERK translation repression, primary screen, PERK inhibitor project, CHO PERK-DD cells, SEAP luminescence, HTS | CHO PERK-DD fusion, SEAP luminescence translation reporter | inhibition, % at 5.6 µM | actives 0.17% (n = 220,000);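 active = inhibition above the mean inhibition of all tested compounds plus 3 SD, set separately per screening campaign, cut at about 2.9% in these data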;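 note: PERK kinase domain activated by AP20187 dimerizer at 100 nM; 0% = DMSO with dimerizer and 100% = rapamycin at 8.4 µM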
# STAT3 act – IL-6 driven STAT3 reporter potentiators, primary screen, U3A cells, luciferase, luminescence, MLSCN library. IL-6 STAT3-luciferase reporter; 100% = signal with IL-6 EC80 alone. activation (% of control), % at 5.6 µM. actives 0.91% (n = 190,000). AID 871, 2007;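 active = activation above the screen-wide mean of compound activation plus 3 SD, cut at about 130% in these data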;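 note: 0% = background luminescence of wells with medium and substrate only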
#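 Material: STAT1-lacking human U3A cells, STAT3 luciferase reporter | Benchmarks: IL-6-only wells as 100% reference | Probe or stimulus: IL-6 (33 ng/mL) | Timing: Compound 1 h, then IL-6 6 h at 37 °C | Detection: Luminescence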
# PolyA inhibitor – polyadenylation inhibitors in yeast reporter cells, primary screen, luminescence, S. cerevisiae; actives 0.02% (n = 300,000); S. cerevisiae SKY197-pL101 polyadenylation reporter, beta-gal luminescence; efflux-impaired pdr1/pdr3 knockout yeast; score 100 = 6 SD above DMSO; activity score, % at 12 µM;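 active = lowest replicate activity score at least 50, where 100 means six control SD above control mean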;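 note: yeast exposed to compound for 9 h at 30 °C; higher score means more reporter readthrough which indicates perturbed polyadenylation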
# AHR act – AHR activators, primary screen, cell-based, luminescence, luciferase reporter, human | Aryl hydrocarbon receptor (Homo sapiens), P35869 | AID 2796, 2010 | AHR-responsive luciferase reporter cells | actives 2.5% (n = 320,000) | activation, % at 5 µM; in the data active = activation above about 47%;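 note: 0% = vehicle wells and 100% = reference agonist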
# Target sequence (P35869 whole entry, looked up): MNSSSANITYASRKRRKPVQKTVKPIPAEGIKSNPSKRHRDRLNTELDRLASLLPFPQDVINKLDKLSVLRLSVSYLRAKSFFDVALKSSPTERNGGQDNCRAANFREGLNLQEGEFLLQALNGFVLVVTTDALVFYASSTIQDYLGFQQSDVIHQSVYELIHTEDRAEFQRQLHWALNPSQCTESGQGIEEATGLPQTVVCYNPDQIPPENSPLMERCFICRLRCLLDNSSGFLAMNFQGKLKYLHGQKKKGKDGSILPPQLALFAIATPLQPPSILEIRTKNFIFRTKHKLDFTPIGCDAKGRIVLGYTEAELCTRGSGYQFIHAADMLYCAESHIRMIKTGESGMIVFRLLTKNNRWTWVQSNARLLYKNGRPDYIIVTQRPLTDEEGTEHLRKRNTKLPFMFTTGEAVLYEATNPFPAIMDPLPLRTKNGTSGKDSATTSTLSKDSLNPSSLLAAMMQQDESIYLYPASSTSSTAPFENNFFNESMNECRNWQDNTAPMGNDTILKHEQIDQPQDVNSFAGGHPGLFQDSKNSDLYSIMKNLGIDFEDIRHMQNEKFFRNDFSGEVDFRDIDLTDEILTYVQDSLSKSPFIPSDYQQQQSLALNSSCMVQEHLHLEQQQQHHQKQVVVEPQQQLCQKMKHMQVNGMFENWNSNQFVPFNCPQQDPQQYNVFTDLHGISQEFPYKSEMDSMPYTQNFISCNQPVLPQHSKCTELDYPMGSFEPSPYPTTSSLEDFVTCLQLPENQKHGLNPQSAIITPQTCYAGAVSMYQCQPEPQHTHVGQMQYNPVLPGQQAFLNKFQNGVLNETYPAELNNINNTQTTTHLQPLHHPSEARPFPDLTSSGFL
# Starred values were filed as active, the others as inactive; · = no result shown.
SMILES,Hsp70 act,HSF1 inh,PERK inh,STAT3 act,PolyA inhibitor,AHR act
Cc1cccc(SC2CCN(Cc3nc(CC4CC4)no3)CC2)c1,-0.2,-0.8,2.1,109.7,4.1,2.9
Cc1cccc(NC(=O)c2cc(-c3ccc(C)s3)nc3ccccc23)n1,-0.1,-44.3,-0.6,95.7,-2.1,56.2*
Cc1cccnc1NC(=O)Nc1ccc(Cl)cc1,·,11.6,·,·,34.2,74.4*
Cc1sc2c(c1C)CN(Cc1ccncc1)CN2C(=O)c1ccco1,-0.2,24.2,-0.2,98.0,-3.8,19.9
O=C(c1cccs1)N(C(=O)c1cccs1)c1ccc(Br)cn1,0.2,15.7,-0.1,94.4,26.0,10.6
Cc1cc(NC(=O)CCC(=O)N(CC(=O)NCC2CCCO2)c2ccc(F)c(Cl)c2)no1 (stereo unspecified),·,-5.4,·,·,-8.9,1.4
COc1ccc(Cl)cc1C(=O)NNC(=O)c1cc2ccccc2o1,·,·,·,·,·,28.5
N#CN(Cc1ccccc1)Cc1ccccc1,·,-0.3,0.1,·,2.0,5.0
COc1ccc(S(=O)(=O)NCC2CCCN(C(=O)CSC)C2)cc1 (stereo unspecified),·,7.4,·,·,4.2,-1.3
COc1ccc(CCN2C(=O)C3C4CC(C5C(C(=O)N/N=C\c6ccc(Cl)cc6)=NOC45)C3C2=O)cc1OC (stereo unspecified),-0.4,-5.8,-0.6,99.0,2.3,0.3
O=C(Nc1cc(Cl)ccc1Oc1ccccc1)c1ccccc1F,-0.3,9.3,0.8,99.5,-69.6,65.0*
CC1Cc2ccccc2N1C(=O)COC(=O)/C=C/c1ccc(F)cc1 (stereo unspecified),·,·,·,·,·,1.6
Cc1ccccc1C(=O)NNC(=O)C1CCN(C(=O)Nc2ccccc2)CC1,·,-3.3,·,·,9.6,5.5
CCC1CCCCN1CCCNC(=O)CSc1nc2nc(C)c(Cc3ccc(C)cc3)c(C)n2n1 (stereo unspecified),·,-66.2*,·,·,6.0,-1.7
O=C(NCc1ccc2c(c1)OCO2)C1(S(=O)(=O)c2ccccc2)CC1,0.5,-2.0,0.5,100.8,7.2,69.7*
Cc1cc(SCC(=O)OCC(=O)N(CCC#N)c2ccccc2)nc2ccccc12,·,2.9,·,·,3.4,-1.6
CCCCC(=O)NC(c1ccco1)c1cc(Cl)c2cccnc2c1O (stereo unspecified),0.2,-33.7,0.8,102.1,-5.5,10.0
Cn1c(O)c(/C=C2\C=Nc3ccccc32)sc1=Nc1ccc(C(=O)O)cc1,·,3.1,0.8,·,-7.4,51.3*
COc1ccc2c(c1)[nH]c(=O)c1sc3ccccc3c12,-0.2,2.4,-0.7,174.1*,-21.2,40.8
Clc1ccc(-c2nc3nc4ccccc4nc3n2Cc2ccco2)cc1,0.1,·,0.2,100.5,·,52.6*
COc1cccc(NC(=O)Nc2cc(C(=O)O)ccc2N2CC3CC(C2)c2cccc(=O)n2C3)c1 (stereo unspecified),·,-17.3,·,·,17.3,1.5
Cc1nc(C(F)(F)F)ccc1C(=O)N1CCCCC1,·,-7.0,0.5,·,11.4,1.7
CCn1c2ccccc2c2cc(NC(=O)CSc3nnc(-c4cccc(F)c4)o3)ccc21,0.2,14.9,0.1,92.7,-3.8,59.0*
COc1cc(/C=N/NC(=O)Cc2cccs2)c([N+](=O)[O-])cc1OC,0.1,3.3,0.4,102.2,7.2,49.2*
COC(=O)c1cc(CNC(=O)CCCSc2ccccc2)ccc1OC,·,0.5,·,·,4.5,·
SMILES,Hsp70 act,HSF1 inh,PERK inh,STAT3 act,PolyA inhibitor,AHR act
C=CCNC(=S)Nc1c(C(=O)OC)[nH]c2cc(OC)ccc12,·,10.4,-1.4,·,6.7,77.2*
O=C(Nc1ccc2c(c1)OCCO2)c1oc2ccccc2c1NC(=O)C1CC1,-0.2,-6.3,1.0,88.2,1.2,16.0
CCOC(=O)c1ccc(NC(=O)N2CCN(Cc3ccccc3)CC2)cc1,0.0,-19.5,1.0,133.1*,9.7,3.6
CCC(=O)c1ccc(OCC(=O)Nc2nc(-c3cccnc3)cs2)cc1,·,-2.6,·,·,6.4,25.4
CN(C)c1ccc(C(=O)N2CCCC(CCC(=O)N3CCN(c4ccccn4)CC3)C2)cc1 (stereo unspecified),·,-6.7,·,·,-8.3,-1.0
NNC(=O)c1oc2nc(-c3ccccc3)cc(-c3ccccc3)c2c1N,·,-0.4,·,·,14.4,30.0
Cc1cccn2c(=O)c3cc(C(=O)NC4CCCC4)c(=N)n(CC4CCCO4)c3nc12 (stereo unspecified),·,-8.0,·,·,1.0,55.0*
CSc1sc(C(=O)NC(=O)NCc2ccncc2)c(C)c1-c1ccon1,·,-10.3,-1.2,·,4.8,11.7
C=CCn1c(C)cc(C(=O)COc2ccc(C)nc2[N+](=O)[O-])c1C,-0.4,-53.7*,-0.3,56.3,2.4,-7.8
COC(=O)c1cn[nH]c1NC(=S)Nc1ccc(Cl)c(Cl)c1,0.1,-60.4*,0.6,76.5,-15.5,48.5*
COc1ccc(OC)c(CCNC(=O)CCCc2nnc3n(C)c(=O)c4sccc4n23)c1,·,-6.9,·,·,12.7,-2.6
O=C(COc1ccc(Br)cc1)NCCCNC(=O)c1ccncc1,·,-0.2,·,·,-16.7,0.3
COC(=O)c1sccc1NC(=O)c1c(C)noc1C,0.0,-5.2,0.6,98.5,-2.2,0.5
Cn1cc(CCNC(=O)CC2C(=O)NCCN2Cc2cccc(Oc3ccccc3)c2)cn1 (stereo unspecified),-0.4,-68.8*,-0.6,104.0,-2.6,-1.4
Cc1ccc(NC(=O)c2cc(-c3ccc(C)o3)nc3ccccc23)cc1,-0.5,-6.7,-0.4,97.0,-19.3,56.5*
c1ccc(-c2cc3c(nn2)CCc2nonc2-3)cc1,0.1,6.0,1.2,80.1,0.2,57.2*
COc1ccccc1/C=C/C=C(\C#N)C(=O)NC(C)c1ccccc1 (stereo unspecified),·,-3.8,·,·,-10.7,-4.4
O=C1CCC(C(=O)OCC(=O)N2N=C3/C(=C/c4ccccc4)CCCC3C2c2ccccc2)N1 (stereo unspecified),-0.3,7.1,-1.1,96.2,0.0,72.7*
Nc1cccc(-c2cn3cc(C(F)(F)F)cc(Cl)c3n2)c1,-0.1,-13.6,0.2,108.1,-12.3,63.3*
COc1ccccc1NC(=O)c1c[nH]c2ccccc12,·,0.6,·,·,-7.9,60.5*
O=C(NCC1CCCO1)C1CCCN(S(=O)(=O)c2ccc(Cl)cc2)C1 (stereo unspecified),·,-5.4,·,·,16.9,-1.0
CCOc1cccc2sc(N(CCN(C)C)C(=O)CCS(=O)(=O)c3ccccc3)nc12,·,2.3,·,·,37.9,1.6
COc1cccc2c(=O)c3c([nH]c12)OC(C)(C)C3,·,2.9,·,·,3.3,0.3
COc1ccccc1C(O)(C(=O)N(NC(C)=O)c1ccccc1)c1ccccc1OC,·,-62.5*,·,·,0.9,·
COc1ccc(CNn2c(C)nc3ccccc3c2=O)cc1,0.0,8.1,-0.3,92.9,-0.4,70.2*
CC(C)(C)NC(=O)c1c(F)c(F)c(F)c(F)c1F,-0.3,-72.0*,0.7,94.9,-3.5,-1.4
Cc1ccc(-c2csc3nc(C)n(N)c(=O)c23)o1,0.6,21.4,0.6,97.3,16.0,55.0*
COc1ccccc1C(O)(C(=O)NNc1ccccc1C)c1ccccc1OC,-0.2,2.3,-0.2,103.9,-8.1,1.1
Cc1ccc(-c2ccc(/C=C(\C#N)C(N)=S)n2C)cc1,·,·,0.2,·,0.4,78.7*
